Test results as given in ChEMBL document CHEMBL1781980, “Structure-activity relationship studies to probe the phosphoprotein binding site on the carboxy terminal domains of the breast cancer susceptibility gene 1” (J Med Chem, 2011).
The source made the active and inactive calls. The calls are words filed in the database; no cut-off is given here. Non-standard residues stand in square brackets, D forms with d. Residues, ends and D or L forms follow the SMILES beside them. pS = N[C@@H](COP(=O)(O)O)C(=O)O

Tests used:
[1] = target: T1, Breast cancer type 1 susceptibility protein (Homo sapiens, UniProt P38398); assay: Binding affinity to BRCA1 by isothermal titration calorimetric assay
Summary of the method: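 Direct ITC titration at 25°C. Protein dialyzed three times (2 h each) into 50mM KH2PO4 pH = 7.2; final dialysate used for reference cell and to dissolve peptides. Peptides (100 – 400 μM) in syringe, protein (10 – 20 μM) in cell; 3 μL first injection then 29 × 10 μL every 3 minutes, stirred at 307 rpm. Peptide-into-buffer dilution curves collected; Kd and ΔG, ΔH, ΔS derived.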

[2] = target: T1, Breast cancer type 1 susceptibility protein; assay: Inhibition of BRCA1 by fluorescence polarization assay
Summary of the method: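 Competitive fluorescence polarization assay. Peptides titrated into a mixture of BRCT protein (1000 nM) and fluorescently labeled tetrapeptide (100 nM). Polarization and fluorescence read on a plate reader. IC50 values obtained by non-linear least square fitting.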
Target sequence in this assay (P38398 whole entry): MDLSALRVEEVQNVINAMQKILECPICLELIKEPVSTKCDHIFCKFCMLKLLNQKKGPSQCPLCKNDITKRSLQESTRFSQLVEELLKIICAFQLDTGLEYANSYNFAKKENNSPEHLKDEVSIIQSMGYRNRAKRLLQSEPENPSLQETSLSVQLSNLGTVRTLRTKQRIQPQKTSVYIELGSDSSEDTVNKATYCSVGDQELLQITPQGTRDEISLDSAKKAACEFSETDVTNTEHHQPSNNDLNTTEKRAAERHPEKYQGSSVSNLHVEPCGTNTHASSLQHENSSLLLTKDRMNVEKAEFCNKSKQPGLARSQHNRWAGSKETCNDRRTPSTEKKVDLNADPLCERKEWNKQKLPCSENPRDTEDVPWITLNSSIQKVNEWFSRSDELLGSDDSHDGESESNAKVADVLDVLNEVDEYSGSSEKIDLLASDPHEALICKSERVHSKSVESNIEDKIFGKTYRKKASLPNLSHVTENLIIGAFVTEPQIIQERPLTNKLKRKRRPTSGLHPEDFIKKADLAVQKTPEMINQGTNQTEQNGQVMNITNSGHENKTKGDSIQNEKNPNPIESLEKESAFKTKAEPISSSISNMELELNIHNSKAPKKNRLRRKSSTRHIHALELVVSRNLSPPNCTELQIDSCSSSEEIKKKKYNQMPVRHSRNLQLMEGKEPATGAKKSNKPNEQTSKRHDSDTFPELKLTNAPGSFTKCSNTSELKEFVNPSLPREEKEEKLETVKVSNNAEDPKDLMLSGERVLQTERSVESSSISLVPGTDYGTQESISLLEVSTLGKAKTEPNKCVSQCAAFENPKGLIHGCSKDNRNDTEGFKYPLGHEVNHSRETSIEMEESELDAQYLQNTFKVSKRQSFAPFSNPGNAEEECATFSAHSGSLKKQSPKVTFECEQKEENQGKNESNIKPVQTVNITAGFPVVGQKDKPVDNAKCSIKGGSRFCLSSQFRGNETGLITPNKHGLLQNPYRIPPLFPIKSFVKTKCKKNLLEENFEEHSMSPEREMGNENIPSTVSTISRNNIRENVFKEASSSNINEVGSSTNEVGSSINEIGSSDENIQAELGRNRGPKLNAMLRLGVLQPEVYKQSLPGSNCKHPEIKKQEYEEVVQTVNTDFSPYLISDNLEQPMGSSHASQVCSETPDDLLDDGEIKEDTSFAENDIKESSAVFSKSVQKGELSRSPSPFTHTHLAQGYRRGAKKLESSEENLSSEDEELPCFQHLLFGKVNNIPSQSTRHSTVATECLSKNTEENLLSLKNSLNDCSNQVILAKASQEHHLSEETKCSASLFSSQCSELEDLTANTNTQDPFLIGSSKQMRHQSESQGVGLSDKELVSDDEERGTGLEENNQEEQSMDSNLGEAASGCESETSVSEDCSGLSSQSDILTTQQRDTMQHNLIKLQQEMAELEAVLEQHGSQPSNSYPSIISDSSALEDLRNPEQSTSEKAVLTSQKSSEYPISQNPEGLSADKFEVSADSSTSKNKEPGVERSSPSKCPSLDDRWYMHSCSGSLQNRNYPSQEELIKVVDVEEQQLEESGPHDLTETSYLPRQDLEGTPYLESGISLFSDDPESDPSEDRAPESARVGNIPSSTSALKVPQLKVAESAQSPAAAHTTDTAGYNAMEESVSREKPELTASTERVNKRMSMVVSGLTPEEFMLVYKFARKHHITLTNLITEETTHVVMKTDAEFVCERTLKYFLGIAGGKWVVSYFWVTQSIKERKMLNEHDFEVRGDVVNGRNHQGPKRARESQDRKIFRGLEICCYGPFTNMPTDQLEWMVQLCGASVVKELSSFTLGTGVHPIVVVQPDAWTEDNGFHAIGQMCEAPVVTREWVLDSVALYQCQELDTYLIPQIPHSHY

| SMILES | Activity [1] | Kd [1] | further results |
| --- | --- | --- | --- |
| CC(=O)N[C@@H](COP(=O)(O)O)C(=O)N1CCC[C@H]1C(=O)N[C@H](C(=O)N[C@@H](Cc1ccccc1)C(=O)O)C(C)C (Ac-[pS]PVF-OH) | Active | – | – |
| CC(=O)N[C@@H](COP(=O)(O)O)C(=O)N1CCC[C@H]1C(=O)N[C@H](C(=O)N[C@@H](Cc1ccccc1)C(N)=O)C(C)C (Ac-[pS]PVF-NH2) | Active | – | – |
| CC(=O)N[C@@H](COP(=O)(O)O)C(=O)N1CCC[C@H]1C(=O)N[C@H](C(=O)N[C@@H](Cc1ccccc1)C(N)=O)[C@@H](C)O (Ac-[pS]PTF-NH2) | Active | – | – |
| CC[C@H](C)[C@H](N)C(=O)N[C@@H](CO)C(=O)N[C@@H](CCCNC(=N)N)C(=O)N[C@@H](CO)C(=O)N[C@H](C(=O)N[C@@H](COP(=O)(O)O)C(=O)N1CCC[C@H]1C(=O)N[C@H](C(=O)N[C@@H](Cc1ccccc1)C(=O)N[C@@H](CC(N)=O)C(=O)N[C@@H](CCCCN)C(=O)N[C@@H](CCC(N)=O)C(=O)N[C@H](C(=O)O)[C@@H](C)O)[C@@H](C)O)[C@@H](C)O | – | 410 nM | – |
| CC(=O)N[C@@H](CCC(=O)O)C(=O)N1CCC[C@H]1C(=O)N[C@H](C(=O)N[C@@H](Cc1ccccc1)C(N)=O)[C@@H](C)O (Ac-EPTF-NH2) | – | – | IC50 [2]: > 250000 nM |
| CC(=O)N[C@@H](CO)C(=O)N[C@@H](CCCNC(=N)N)C(=O)N[C@@H](CO)C(=O)N[C@H](C(=O)N[C@@H](COP(=O)(O)O)C(=O)N1CCC[C@H]1C(=O)N[C@H](C(=O)N[C@@H](Cc1ccccc1)C(=O)N[C@@H](CC(N)=O)C(=O)N[C@@H](CCCCN)C(N)=O)[C@@H](C)O)[C@@H](C)O | – | 440 nM | – |
